Active and inactive are the calls of the source.
Legend:
Format in all cases: functional, cell-based
UACC-257 = assay: Growth inhibition of human UACC257 cells at 10^-5 M incubated for 48 hrs by sulforhodamine B assay
Outline: (§1)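 Tested at a single concentration of 1 × 10−5 M as part of the NCI59 cell-line one-dose screen.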

NCI-H226 = assay: Growth inhibition of human NCI-H226 cells at 10^-5 M incubated for 48 hrs by sulforhodamine B assay
Outline: (§2)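 Run in the NCI59 one-dose cell-line screen, with each compound tested at a single concentration of 1 × 10−5 M.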

HOP-92 = assay: Growth inhibition of human HOP92 cells at 10^-5 M incubated for 48 hrs by sulforhodamine B assay; outline: as §2
EKVX = assay: Growth inhibition of human EKVX cells at 10^-5 M incubated for 48 hrs by sulforhodamine B assay; outline: as §2
HCT-116 = assay: Growth inhibition of human HCT116 cells at 10^-5 M incubated for 48 hrs by sulforhodamine B assay; outline: as §2
NCI-H322M = assay: Growth inhibition of human NCI-H322M cells at 10^-5 M incubated for 48 hrs by sulforhodamine B assay; outline: as §2
SN12C = assay: Growth inhibition of human SN12C cells at 10^-5 M incubated for 48 hrs by sulforhodamine B assay; outline: as §2
Hs-578T = assay: Growth inhibition of human Hs 578T cells at 10^-5 M incubated for 48 hrs by sulforhodamine B assay; outline: as §2
A498 = assay: Growth inhibition of human A498 cells at 10^-5 M incubated for 48 hrs by sulforhodamine B assay; outline: as §2
SK-MEL-5 = assay: Growth inhibition of human SK-MEL-5 cells at 10^-5 M incubated for 48 hrs by sulforhodamine B assay; outline: as §2
A549 = assay: Growth inhibition of human A549/ATCC cells at 10^-5 M incubated for 48 hrs by sulforhodamine B assay; outline: as §2
IGROV-1 = assay: Growth inhibition of human IGROV1 cells at 10^-5 M incubated for 48 hrs by sulforhodamine B assay; outline: as §2
MOLT-4 = assay: Growth inhibition of human MOLT4 cells at 10^-5 M incubated for 48 hrs by sulforhodamine B assay; outline: as §2
UACC-62 = assay: Growth inhibition of human UACC62 cells at 10^-5 M incubated for 48 hrs by sulforhodamine B assay; outline: as §1
SNB-75 = assay: Growth inhibition of human SNB75 cells at 10^-5 M incubated for 48 hrs by sulforhodamine B assay; outline: as §2
CAKI-1 = assay: Growth inhibition of human Caki1 cells at 10^-5 M incubated for 48 hrs by sulforhodamine B assay; outline: as §2
BT-549 = assay: Growth inhibition of human BT549 cells at 10^-5 M incubated for 48 hrs by sulforhodamine B assay; outline: as §2
OVCAR-8 = assay: Growth inhibition of human OVCAR8 cells at 10^-5 M incubated for 48 hrs by sulforhodamine B assay; outline: as §2
DU-145 = assay: Growth inhibition of human DU145 cells at 10^-5 M incubated for 48 hrs by sulforhodamine B assay; outline: as §2
SF-295 = assay: Growth inhibition of human SF295 cells at 10^-5 M incubated for 48 hrs by sulforhodamine B assay; outline: as §2
SF-268 = assay: Growth inhibition of human SF268 cells at 10^-5 M incubated for 48 hrs by sulforhodamine B assay; outline: as §2
HT-29 = assay: Growth inhibition of human HT-29 cells at 10^-5 M incubated for 48 hrs by sulforhodamine B assay; outline: as §2
UO-31 = assay: Growth inhibition of human UO31 cells at 10^-5 M incubated for 48 hrs by sulforhodamine B assay; outline: as §1
NCI/ADR-RES = assay: Growth inhibition of human NCI/ADR-RES cells at 10^-5 M incubated for 48 hrs by sulforhodamine B assay; outline: as §2
OVCAR-4 = assay: Growth inhibition of human OVCAR4 cells at 10^-5 M incubated for 48 hrs by sulforhodamine B assay; outline: as §2
CCRF-CEM = assay: Growth inhibition of human CCRF-CEM cells at 10^-5 M incubated for 48 hrs by sulforhodamine B assay; outline: as §2
KM12 = assay: Growth inhibition of human KM12 cells at 10^-5 M incubated for 48 hrs by sulforhodamine B assay; outline: as §2
RPMI-8226 = assay: Growth inhibition of human RPMI8226 cells at 10^-5 M incubated for 48 hrs by sulforhodamine B assay; outline: as §2
SNB-19 = assay: Growth inhibition of human SNB19 cells at 10^-5 M incubated for 48 hrs by sulforhodamine B assay; outline: as §2
M14 = assay: Growth inhibition of human M14 cells at 10^-5 M incubated for 48 hrs by sulforhodamine B assay; outline: as §2
MDA-MB-435 = assay: Growth inhibition of human MDA-MB-435 cells at 10^-5 M incubated for 48 hrs by sulforhodamine B assay; outline: as §2
HCT-15 = assay: Growth inhibition of human HCT15 cells at 10^-5 M incubated for 48 hrs by sulforhodamine B assay; outline: as §2
SW-620 = assay: Growth inhibition of human SW620 cells at 10^-5 M incubated for 48 hrs by sulforhodamine B assay; outline: as §1
786-0 = assay: Growth inhibition of human 786-0 cells at 10^-5 M incubated for 48 hrs by sulforhodamine B assay; outline: as §2
PC-3 = assay: Growth inhibition of human PC3 cells at 10^-5 M incubated for 48 hrs by sulforhodamine B assay; outline: as §2
NCI-H23 = assay: Growth inhibition of human NCI-H23 cells at 10^-5 M incubated for 48 hrs by sulforhodamine B assay; outline: as §2
COLO 205 = assay: Growth inhibition of human COLO205 cells at 10^-5 M incubated for 48 hrs by sulforhodamine B assay; outline: as §2
SK-MEL-2 = assay: Growth inhibition of human SK-MEL-2 cells at 10^-5 M incubated for 48 hrs by sulforhodamine B assay; outline: as §2
HOP-62 = assay: Growth inhibition of human HOP62 cells at 10^-5 M incubated for 48 hrs by sulforhodamine B assay; outline: as §2
HCC 2998 = assay: Growth inhibition of human HCC2998 cells at 10^-5 M incubated for 48 hrs by sulforhodamine B assay; outline: as §2
SK-MEL-28 = assay: Growth inhibition of human SK-MEL-28 cells at 10^-5 M incubated for 48 hrs by sulforhodamine B assay; outline: as §2
U-251 = assay: Growth inhibition of human U251 cells at 10^-5 M incubated for 48 hrs by sulforhodamine B assay; outline: as §1
NCI-H522 = assay: Growth inhibition of human NCI-H522 cells at 10^-5 M incubated for 48 hrs by sulforhodamine B assay; outline: as §2
MCF7 = assay: Growth inhibition of human MCF7 cells at 10^-5 M incubated for 48 hrs by sulforhodamine B assay; outline: as §2
HL-60(TB) = assay: Growth inhibition of human HL-60(TB) cells at 10^-5 M incubated for 48 hrs by sulforhodamine B assay
Outline: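 Run in the NCI59 cell-line one-dose screen, with each compound tested at a single concentration of 1 × 10−5 M.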

SR = assay: Growth inhibition of human SR cells at 10^-5 M incubated for 48 hrs by sulforhodamine B assay; outline: as §2
MDA-MB-231 = assay: Growth inhibition of human MDA-MB-231 cells at 10^-5 M incubated for 48 hrs by sulforhodamine B assay; outline: as §2
T47D = assay: Growth inhibition of human T47D cells at 10^-5 M incubated for 48 hrs by sulforhodamine B assay; outline: as §1
OVCAR-3 = assay: Growth inhibition of human OVCAR3 cells at 10^-5 M incubated for 48 hrs by sulforhodamine B assay; outline: as §2
NCI-H460 = assay: Growth inhibition of human NCI-H460 cells at 10^-5 M incubated for 48 hrs by sulforhodamine B assay; outline: as §2
SK-OV-3 = assay: Growth inhibition of human SKOV3 cells at 10^-5 M incubated for 48 hrs by sulforhodamine B assay; outline: as §2
SF-539 = assay: Growth inhibition of human SF539 cells at 10^-5 M incubated for 48 hrs by sulforhodamine B assay; outline: as §2
ACHN = assay: Growth inhibition of human ACHN cells at 10^-5 M incubated for 48 hrs by sulforhodamine B assay; outline: as §2
K562 = assay: Growth inhibition of human K562 cells at 10^-5 M incubated for 48 hrs by sulforhodamine B assay; outline: as §2
TK-10 = assay: Growth inhibition of human TK10 cells at 10^-5 M incubated for 48 hrs by sulforhodamine B assay; outline: as §1
RXF 393 = assay: Growth inhibition of human RXF393 cells at 10^-5 M incubated for 48 hrs by sulforhodamine B assay; outline: as §2
OVCAR-5 = assay: Growth inhibition of human OVCAR5 cells at 10^-5 M incubated for 48 hrs by sulforhodamine B assay; outline: as §2
LOX IMVI = assay: Growth inhibition of human LOXIMVI cells at 10^-5 M incubated for 48 hrs by sulforhodamine B assay; outline: as §2

Measured: growth inhibition (GI)

COC(=O)C[C@H]1[C@@]2(C)C[C@@]34O[C@@]5(C)O[C@]6([C@@H]7CC(=O)O[C@@H](c8ccoc8)[C@]7(C)CC[C@]6(O5)[C@@]13C)[C@@H](OC(C)=O)[C@@]4(OC(C)=O)[C@H]2OC(C)=O
inactive: UACC-257 | NCI-H226 | HOP-92 | EKVX | HCT-116 | NCI-H322M | SN12C | Hs-578T | A498 | SK-MEL-5 | A549 | IGROV-1 | MOLT-4 | UACC-62 | SNB-75 | CAKI-1 | BT-549 | OVCAR-8 | DU-145 | SF-295 | SF-268 | HT-29 | UO-31 | NCI/ADR-RES | OVCAR-4 | CCRF-CEM | KM12 | RPMI-8226 | SNB-19 | M14 | MDA-MB-435 | HCT-15 | SW-620 | 786-0 | PC-3 | NCI-H23 | COLO 205 | SK-MEL-2 | HOP-62 | HCC 2998 | SK-MEL-28 | U-251 | NCI-H522 | MCF7 | HL-60(TB) | SR | MDA-MB-231 | T47D | OVCAR-3 | NCI-H460 | SK-OV-3 | SF-539 | ACHN | K562 | TK-10 | RXF 393 | OVCAR-5 | LOX IMVI

CC[C@H](C)C(=O)O[C@@H]1[C@@H]2[C@@H](OC(=O)C(C)C)[C@@]34O[C@]2(O)[C@@](C)([C@@H](CC(=O)OC)C1(C)C)[C@H]3CC[C@]1(C)C4=CC(=O)O[C@H]1C1=CC(O)OC1=O (stereo partly specified)
inactive: UACC-257 | NCI-H226 | HOP-92 | EKVX | HCT-116 | NCI-H322M | SN12C | Hs-578T | A498 | SK-MEL-5 | A549 | IGROV-1 | MOLT-4 | UACC-62 | SNB-75 | CAKI-1 | BT-549 | OVCAR-8 | DU-145 | SF-295 | SF-268 | HT-29 | UO-31 | NCI/ADR-RES | OVCAR-4 | CCRF-CEM | KM12 | RPMI-8226 | SNB-19 | M14 | MDA-MB-435 | HCT-15 | SW-620 | 786-0 | PC-3 | NCI-H23 | COLO 205 | SK-MEL-2 | HOP-62 | HCC 2998 | SK-MEL-28 | U-251 | NCI-H522 | MCF7 | HL-60(TB) | SR | MDA-MB-231 | T47D | OVCAR-3 | NCI-H460 | SK-OV-3 | SF-539 | ACHN | K562 | TK-10 | RXF 393 | OVCAR-5 | LOX IMVI
